Screens (PubChem)
T cruzi repl: inhibitors of intracellular T. cruzi growth, primary screen, luminescence, NIH3T3 host cells; inhibition, % (no concentration beside the values); AID 1885, 2009; actives 1.4% (n = 300,000); T. cruzi beta-gal in NIH3T3, 90 h;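 active = mean inhibition across valid replicates above about 55%, limit read from the data; inconclusive = mean below that limit but half or more replicates reach it; inactive = mean below it, under half of replicates reach it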;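 note: signal also drops with host cell toxicity which is not excluded here; higher percent means less beta-gal luminescence so fewer parasites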
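Material: NIH/3T3 host cells with β-galactosidase reporter T. cruzi; Input: 5,000 host fibroblasts per well; Medium: DMEM, 2% fetal bovine serum; Compound: 50 nL DMSO compound solution per well; Schedule: 3 h host attachment, then at least 90 h co-culture; Detection: luminescent β-galactosidase signal after 60 min lysis.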
CSC inhib: cancer stem cell viability inhibitors, primary screen, luminescence; cancer stem cell-like cells viability; inhibition, % at 7.5 µM; actives 1.1% (n = 300,000); AID 2717, 2010; in the data active = inhibition above about 75%; inconclusive = no clear call, values can overlap the other calls; tested in HMLE shEcad cells
aSyn UTR inh: MLPCN primary screen, SNCA 5' untranslated region. alpha-synuclein 5'UTR reporter, inhibitor activity. AID 1813, 2009. inhibition, % (tested at 7.5 µM). actives 0.82% (n = 300,000); in the data active = inhibition above about 60%; inconclusive = no clear call, values can overlap the other calls;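 note: H4 neuroglioblastoma cells stably carrying SNCA 5'UTR luciferase fusion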
SKKanGAS inh: S. pyogenes SKKanGAS growth inhibitors in kanamycin, primary screen, streptokinase expression inhibitor project, SKKanGAS strain, BacTiter-Glo luminescence | 6 h | inhibition, % at 7.5 µM | actives 1.3% (n = 300,000);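 active = mean replicate score, as percent of positive control median, at least 50; inconclusive = mean below 50 but one replicate at or above 50; inactive = mean and every replicate below 50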;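 note: strain carries kanamycin resistance gene driven by streptokinase promoter and grows in 40 µg/ml kanamycin; loss of luminescence reflects streptokinase promoter inhibition or plain growth inhibition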
Mdm2 MdmX PPI: inhibitors of human Mdm2-MdmX association, primary screen, cell-based, luminescence, split luciferase, SaOS-2, uHTS | SaOS-2 split-luciferase Mdm2/MdmX complementation | inhibition, % at 8 µM | actives 3% (n = 330,000);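 active = inhibition of at least 50% at 8 µM in the primary screen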
A number is an active result. An excerpt weighted towards active compounds, which were near 5.4% of everything screened.

Screening CCN(C(=O)COC(=O)c1c(C)nn(-c2ccccc2)c1C)C1CCS(=O)(=O)C1 (configuration not stated) returned T cruzi repl inactive, CSC inhib inactive, aSyn UTR inh inactive, SKKanGAS inh inactive and Mdm2 MdmX PPI inactive.
Cc1nn(Cc2ccc(Cl)cc2Cl)c(C)c1NC(=O)NC12CC3CC(CC(C3)C1)C2 was read as T cruzi repl inactive, CSC inhib inactive, aSyn UTR inh inactive, SKKanGAS inh 50.5 and Mdm2 MdmX PPI inactive.
Screening C/C(=N\NC(=S)Nc1ccccc1C)c1cc2ccccc2o1 returned T cruzi repl 59, CSC inhib inactive, aSyn UTR inh inactive, SKKanGAS inh inactive and Mdm2 MdmX PPI inactive.
For O=C(Nc1cc(Cl)cc(Cl)c1)N1CCCC1 the results were T cruzi repl inactive, CSC inhib inactive, aSyn UTR inh inactive, SKKanGAS inh 59 and Mdm2 MdmX PPI inactive.
`CC(=O)c1cccc(OC(=O)c2ccc3c(=O)n4c(nc3c2)CCC4)c1` gave T cruzi repl inactive, CSC inhib inactive, aSyn UTR inh inactive, SKKanGAS inh 54 and Mdm2 MdmX PPI inactive.
Cc1ccc(/C=C2\SC(=S)N(CCCC(=O)NNC(=O)c3ccccc3O)C2=O)cc1 was read as T cruzi repl inactive, CSC inhib inactive, aSyn UTR inh 107, SKKanGAS inh inactive and Mdm2 MdmX PPI inactive.
`COc1ccc(C(=O)NNC(=O)C(=O)Nc2cccc3ccccc23)cc1` gave T cruzi repl inactive, CSC inhib inactive, aSyn UTR inh inactive, SKKanGAS inh inactive and Mdm2 MdmX PPI inactive.
Screening CCOc1ccc(-c2c[n+]3c(n2-c2ccccc2)CCCCC3)cc1 returned T cruzi repl 66, CSC inhib inactive, aSyn UTR inh inactive, SKKanGAS inh inactive and Mdm2 MdmX PPI inactive.
`COC(=O)N/N=C/c1ccc(-c2cc(Cl)cc(Cl)c2)o1` gave T cruzi repl inactive, CSC inhib inactive, aSyn UTR inh inconclusive, SKKanGAS inh inactive and Mdm2 MdmX PPI inactive.
COc1ccc(C(=O)NNc2ccccc2)cc1OC was read as T cruzi repl inactive, CSC inhib 83, aSyn UTR inh inactive and Mdm2 MdmX PPI inactive.
Screening CCOC(=O)C1=C(C)N=c2s/c(=C/c3ccc(OCC(=O)O)c(OC)c3)c(=O)n2C1c1ccc(Cl)cc1 (configuration not stated) returned T cruzi repl inactive, CSC inhib inactive, aSyn UTR inh inactive, SKKanGAS inh 52 and Mdm2 MdmX PPI inactive.
`Cc1cc2c(cc1C)C(c1cc(Br)ccc1F)CC(=O)N2` (configuration not stated) gave T cruzi repl inactive, CSC inhib 172, aSyn UTR inh 65, SKKanGAS inh inactive and Mdm2 MdmX PPI inactive.
`O=C(CSc1nnc(-c2ccc(F)cc2)c2ccccc12)Nc1cccc(Cl)c1` gave T cruzi repl 60, CSC inhib inactive, aSyn UTR inh inactive, SKKanGAS inh inactive and Mdm2 MdmX PPI inactive.
`CCc1ccccc1Oc1ccc(S(=O)(=O)N2CCN(C)CC2)cn1` gave T cruzi repl inactive, CSC inhib inactive, aSyn UTR inh inactive, SKKanGAS inh inactive and Mdm2 MdmX PPI inactive.
For COc1ccccc1C(=O)Nc1ccccc1N1CCOCC1 the results were T cruzi repl inactive, CSC inhib inactive, aSyn UTR inh inactive, SKKanGAS inh inactive and Mdm2 MdmX PPI inactive.
For Cc1nc(Oc2ccccc2)c2ccccc2n1 the results were T cruzi repl inactive, CSC inhib inactive, aSyn UTR inh inactive, SKKanGAS inh inactive and Mdm2 MdmX PPI inactive.
For CS(=O)(=O)Nc1cccc2cccnc12 the results were CSC inhib inactive and Mdm2 MdmX PPI inactive.
Cc1cc(C)c(NS(=O)(=O)c2cccc3cccnc23)c(C)c1 was read as T cruzi repl inactive, CSC inhib inactive, aSyn UTR inh inactive, SKKanGAS inh inactive and Mdm2 MdmX PPI inactive.
`CN(CCc1ccccc1)C(=O)c1cccc(NC(=O)Cc2cccc([N+](=O)[O-])c2)c1` gave CSC inhib inactive and Mdm2 MdmX PPI inactive.
Screening CCn1cc(C(=O)O)c(=O)c2cc(F)c(N/N=C/c3ccccc3[N+](=O)[O-])cc21 returned T cruzi repl inactive, CSC inhib inactive, aSyn UTR inh inactive, SKKanGAS inh 79.4 and Mdm2 MdmX PPI inactive.
